# Measurements from ChEMBL document CHEMBL1131198, “From micromolar to nanomolar affinity: a systematic approach to identify the binding site of CGRP at the human calcitonin gene-related peptide 1 receptor” (J Med Chem, 1998).
# Square brackets hold non-standard residues; d marks the D form. Peptide text beside a SMILES is read from it. Hyp = O=C(O)[C@@H]1C[C@@H](O)CN1; Tic = O=C(O)[C@@H]1Cc2ccccc2CN1
# Molecular target: Calcitonin gene-related peptide type 1 receptor (Homo sapiens, UniProt Q16602)
# Assay: (§1) CGRP1 receptor affinity on human neuroblastoma cells SK-N-MC, which selectively express the human CGRP1 receptor.
# How it was run: (§2)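 SK-N-MC membranes (cells grown in DMEM, detached with PBS/0.02% EDTA, homogenized, pellet in Tris buffer pH 7.40 with 1% BSA, 0.1% bacitracin, stored -80 °C) diluted 1:10 in assay buffer (50 mM Tris, 150 mM NaCl, 5 mM MgCl2, 1 mM EDTA, pH 7.40).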
# Sequence of Calcitonin gene-related peptide type 1 receptor (Homo sapiens, UniProt Q16602) (Q16602 whole entry): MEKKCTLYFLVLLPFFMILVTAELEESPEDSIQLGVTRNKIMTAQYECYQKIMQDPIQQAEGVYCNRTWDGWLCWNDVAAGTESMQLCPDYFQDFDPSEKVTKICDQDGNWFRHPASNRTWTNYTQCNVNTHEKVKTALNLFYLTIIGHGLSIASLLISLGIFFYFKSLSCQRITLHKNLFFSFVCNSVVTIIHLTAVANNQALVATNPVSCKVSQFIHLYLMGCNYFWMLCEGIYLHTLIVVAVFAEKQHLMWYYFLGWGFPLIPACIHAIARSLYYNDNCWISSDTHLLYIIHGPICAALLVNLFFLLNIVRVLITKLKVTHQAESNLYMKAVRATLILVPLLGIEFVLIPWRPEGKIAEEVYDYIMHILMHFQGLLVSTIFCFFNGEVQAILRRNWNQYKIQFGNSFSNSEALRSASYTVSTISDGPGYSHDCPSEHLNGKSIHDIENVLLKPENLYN
row,Compound,IC50
1,CC(C)[C@H](NC(=O)[C@H](CC(N)=O)NC(=O)[C@H](NC(=O)[C@@H]1CCCN1C(=O)[C@@H](NC(=O)[C@@H](N)Cc1ccc(O)cc1)C(C)C)[C@@H](C)O)C(=O)NCC(=O)N[C@@H](CO)C(=O)N[C@@H](CCC(=O)O)C(=O)N[C@@H](C)C(=O)N[C@@H](Cc1ccccc1)C(=O)O,No displacement
2,CC(C)[C@H](NC(=O)[C@H](CC(N)=O)NC(=O)[C@@H](NC(=O)[C@@H]1CCCN1C(=O)[C@@H](NC(=O)[C@@H](N)Cc1ccc(O)cc1)C(C)C)[C@@H](C)O)C(=O)NCC(=O)N[C@@H](CO)C(=O)N[C@@H](CCC(=O)O)C(=O)N[C@@H](C)C(=O)N[C@H](Cc1ccccc1)C(=O)O,No displacement
3,CC(C)[C@H](NC(=O)[C@@H](N)Cc1ccc(O)cc1)C(=O)N1CCC[C@H]1C(=O)N[C@H](C(=O)N[C@@H](CC(N)=O)C(=O)N[C@@H](C(=O)NCC(=O)N[C@@H](CO)C(=O)N[C@@H](CCC(=O)O)C(=O)N[C@@H](C)C(=O)N[C@@H](Cc1ccccc1)C(=O)O)C(C)C)[C@@H](C)O,No displacement
4,C[C@H](NC(=O)[C@@H](N)Cc1ccc(O)cc1)C(=O)N[C@@H](Cc1ccccc1)C(=O)O (H-Tyr-Ala-Phe-OH),No displacement
5,CC(C)[C@H](NC(=O)[C@@H](N)Cc1ccc(O)cc1)C(=O)N1CCC[C@H]1C(=O)O (H-Tyr-Val-Pro-OH),No displacement
6,C[C@H](NC(=O)[C@H](CCC(=O)O)NC(=O)[C@@H](N)Cc1ccc(O)cc1)C(=O)N[C@@H](Cc1ccccc1)C(=O)O (H-YEAF-OH),No displacement
7,CC(C)[C@H](NC(=O)[C@@H](N)Cc1ccc(O)cc1)C(=O)N1CCC[C@H]1C(=O)N[C@H](C(=O)O)[C@@H](C)O (H-YVPT-OH),No displacement
8,H-YGSEAF-OH,No displacement
9,H-YNVGSEAF-OH,No displacement
10,H-YSEAF-OH,No displacement
11,H-YVGSEAF-OH,No displacement
12,H-YVPTN-OH,No displacement
13,H-YVPTNV-OH,No displacement
14,H-YVPTNVASEAF-OH,No displacement
15,H-YVPTNVG-OH,No displacement
16,H-YVPTNVGS-OH,No displacement
17,H-YVPTNVGSE-OH,No displacement
18,H-YVPTNVGSEA-OH,No displacement

# Results, then the compound that gave them:
row,IC50,Compound
1,19 µM,CC(C)[C@H](NC(=O)[C@H](CC(N)=O)NC(=O)[C@@H](NC(=O)[C@@H]1CCCN1C(=O)[C@H](NC(=O)[C@@H](N)Cc1ccc(O)cc1)C(C)C)[C@@H](C)O)C(=O)NCC(=O)N[C@@H](CO)C(=O)N[C@@H](CCC(=O)O)C(=O)N[C@@H](C)C(=O)N[C@@H](Cc1ccccc1)C(=O)O
2,No displacement,CC(C)[C@H](NC(=O)[C@H](CC(N)=O)NC(=O)[C@@H](NC(=O)[C@@H]1CCCN1C(=O)[C@@H](NC(=O)[C@@H](N)Cc1ccc(O)cc1)C(C)C)[C@@H](C)O)C(=O)NCC(=O)N[C@@H](CO)C(=O)N[C@H](CCC(=O)O)C(=O)N[C@@H](C)C(=O)N[C@@H](Cc1ccccc1)C(=O)O
3,0.146 µM,CC(C)[C@H](NC(=O)[C@H](CC(=O)O)NC(=O)[C@@H](NC(=O)[C@@H]1CCCN1C(=O)[C@@H](NC(=O)[C@@H](N)Cc1ccccc1)C(C)C)[C@@H](C)O)C(=O)NCC(=O)N1Cc2ccccc2C[C@H]1C(=O)N[C@@H](Cc1ccccc1)C(=O)N[C@@H](C)C(=O)N[C@@H](Cc1ccccc1)C(N)=O (H-FVPTDVG[Tic]FAF-NH2)
4,No displacement,H-YVATNVGSEAF-OH
5,No displacement,H-YVPANVGSEAF-OH
6,No displacement,H-YVPFNVGSEAF-OH
7,No displacement,H-YVPTNAGSEAF-OH
8,No displacement,H-YVPTNFGSEAF-OH
9,No displacement,H-YVPTNVFSEAF-OH
10,No displacement,H-YVPTNVGFEAF-OH
11,No displacement,H-YVPTNVGSEAA-OH
12,No displacement,H-YVPTNVGSEFF-OH

# Molecular target: Calcitonin gene-related peptide type 1 receptor (Homo sapiens, UniProt O60894+Q16602)
# Assay: as §1
# How it was run: as §2
# Sequence of Calcitonin gene-related peptide type 1 receptor (Homo sapiens, UniProt O60894+Q16602) (Q16602 whole entry, one chain of several): as the sequence (Q16602 whole entry) above
row,Compound,IC50
1,H-FVPTDVGAHAF-OH,0.36 µM
2,H-FVPTDVGPEAF-OH,0.47 µM
3,H-FVPTDVGSEAF-OH,> 3 µM
4,H-FVPTNVGSPAF-OH,> 10 µM
5,H-ILSSTNVGSEAF-OH,10 µM
6,H-NFVPTNVGSQGY-OH,10 µM
7,H-NVAPTNVGSEAF-OH,10 µM
8,H-PTDVGAFAF-OH,0.22 µM
9,H-YPTNVGSEAF-OH,24 µM
10,H-YTNVGSEAF-OH,18 µM
11,H-YVPTFVGSEAF-OH,70 µM
12,H-YVPTNVGSLAF-OH,8.55 µM
13,H-YVPTNVGSQAF-OH,6.9 µM
14,H-YVPTQVGSEAF-OH,95 µM

# Now from value to compound:
row,IC50,Compound
1,9 µM,CC(C)[C@H](NC(=O)[C@H](CC(N)=O)NC(=O)[C@@H](NC(=O)[C@@H]1C[C@@H](O)CN1C(=O)[C@@H](NC(=O)[C@@H](N)Cc1ccc(O)cc1)C(C)C)[C@@H](C)O)C(=O)NCC(=O)N[C@@H](CO)C(=O)N[C@@H](CCC(=O)O)C(=O)N[C@@H](C)C(=O)N[C@@H](Cc1ccccc1)C(=O)O (H-YV[Hyp]TNVGSEAF-OH)
2,0.205 µM,Ac-FVPTDVGAFAF-OH
3,4.5 µM,Ac-FVPTNVGSEAF-OH
4,0.49 µM,Ac-PTDVGAFAF-OH
5,0.3 µM,Ac-VPTDVGAFAF-OH
6,24 µM,H-AVPTNVGSEAF-OH
7,3.4 µM,H-FPPTNVGSEAF-OH
8,> 10 µM,H-FVPPNVGSEAF-OH
9,0.159 µM,H-FVPTDVGAFAF-OH
10,1.2 µM,H-FVPTDVGSQAF-OH
11,> 10 µM,H-FVPTNPGSEAF-OH
12,0.28 µM,H-FVPTNVGPEAF-OH
13,3 µM,H-FVPTNVGSEAF-OH
14,> 10 µM,H-FVPTNVGSEPF-OH
15,2.7 µM,H-FVPTNVGSKAF-OH
16,> 10 µM,H-FVPTNVPSEAF-OH
17,4.5 µM,H-FVPTPVGSEAF-OH
18,10 µM,H-NFVPRSKISPEAF-OH
19,10 µM,H-NFVPRSKISPQGY-OH

row,IC50,Compound
1,10 µM,H-NFVPTNVGSNTY-OH
2,10 µM,H-NVAPRSKISPEAF-OH
3,10 µM,H-NVAPTNVGSQGY-OH
4,0.2 µM,H-VPTDVGAFAF-OH
5,8 µM,H-YAPTNVGSEAF-OH
6,14 µM,H-YFPTNVGSEAF-OH
7,45 µM,H-YVFTNVGSEAF-OH
8,> 100 µM,H-YVPSNVGSEAF-OH
9,> 100 µM,H-YVPTAVGSEAF-OH
10,5 µM,H-YVPTDVGSEAF-OH
11,7 µM,H-YVPTLVGSEAF-OH
12,4 µM,H-YVPTNVGAEAF-OH
13,> 10 µM,H-YVPTNVGSAAF-OH
14,32 µM,H-YVPTNVGSEAY-OH
15,51 µM,H-YVPTNVGSEGF-OH
16,4.79 µM,H-YVPTNVGSFAF-OH
17,4.28 µM,H-YVPTNVGSHAF-OH
18,6.5 µM,H-YVPTNVGSKAF-OH
